# Measurements published in ChEMBL document CHEMBL2040714, “Synthesis of methylated quercetin derivatives and their reversal activities on P-gp- and BCRP-mediated multidrug resistance tumour cells” (Eur J Med Chem, 2012).
# Species: Homo sapiens
# Assay: Reversal of p-glycoprotein-mediated drug resistant in human LCC-6/MDR cells assessed as potentiation of paclitaxel-induced cytotoxicity at 1 uM after 5 days by MTS assay
# Type: cell-based
# Details: not given
# How it was run: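 LCC6MDR cells (6000/well, DMEM with 10% FBS) given paclitaxel over a range of doses, with or without 1 μM modulator, for 5 days at 37 °C; MTS read-out. IC50 from dose–response curves, and RF = IC50 without / IC50 with 1.0 μM modulator. N = 2–4 independent experiments, mean ± SEM.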
row,Compound,fold change (FC)
1,COc1cc(OC)c2c(=O)c(OCCn3cnc4c(=O)n(C)c(=O)n(C)c43)c(-c3ccc(OC)c(OC)c3)oc2c1,1.2
2,COc1cc(OC)c2c(=O)c(OCC(=O)c3ccc(OC)c(OC)c3)c(-c3ccc(OC)c(OC)c3)oc2c1,1.3
3,COc1cc(OC)c2c(=O)c(OCCO)c(-c3ccc(OC)c(OC)c3)oc2c1,1.4
4,COc1cc(OC)c2c(=O)c(OCCOC(=O)/C=C/c3cc(OC)c(OC)c(OC)c3)c(-c3ccc(OC)c(OC)c3)oc2c1,6
5,C[C@@H]1O[C@@H](OC[C@H]2O[C@@H](Oc3c(-c4ccc(O)c(O)c4)oc4cc(O)cc(O)c4c3=O)[C@H](O)[C@@H](O)[C@@H]2O)[C@H](O)[C@H](O)[C@H]1O [RUTIN],0.9
6,COc1cc(OC)c2c(=O)c(OCCOC(=O)c3cc(OC)c(OC)c(OC)c3)c(-c3ccc(OC)c(OC)c3)oc2c1,3.2
7,COc1cc(OC)c2c(=O)c(OCCOC(=O)c3ccc(OC)c(OC)c3)c(-c3ccc(OC)c(OC)c3)oc2c1,6.4

# Tested on: NCI/ADR-RES
# Assay: Modulation of p-glycoprotein-mediated drug resistant in human MCF7/ADR cells assessed as increase of daunomycin accumulation at 100 uM
# Type: cell-based
# Details: not given
row,Compound,Activity [%]
1,O=c1c(O)c(-c2ccc(O)c(O)c2)oc2cc(O)cc(O)c12 [QUERCETIN],202
2,COc1ccc(CCN(C)CCCC(C#N)(c2ccc(OC)c(OC)c2)C(C)C)cc1OC (centres undefined),229

# Tested on: L929
# Assay: Cytotoxicity against mouse L929 cells after 5 days by MTS assay
# Type: cell-based
# Details: L929, 120 h
# How it was run: (§1)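 Cells seeded in 96-well plates (6000/well for LCC6 and LCC6MDR) and exposed to a range of derivative concentrations, dissolved in DMSO at no more than 1% final, for 5 days at 37 °C. Viability read by MTS; IC50 taken from dose–response curves. Three repeats, mean ± SEM. LCC6 lines grown in DMEM with 10% heat-inactivated FBS; L929 is a mouse fibroblast line.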
row,Compound,IC50 [µM]
1,O=c1c(O)c(-c2ccc(O)c(O)c2)oc2cc(O)cc(O)c12 [QUERCETIN],> 100
2,COc1cc(OC)c2c(=O)c(OCCn3cnc4c(=O)n(C)c(=O)n(C)c43)c(-c3ccc(OC)c(OC)c3)oc2c1,> 100
3,COc1cc(OC)c2c(=O)c(OCC(=O)c3ccc(OC)c(OC)c3)c(-c3ccc(OC)c(OC)c3)oc2c1,> 100
4,COc1cc(OC)c2c(=O)c(OCCO)c(-c3ccc(OC)c(OC)c3)oc2c1,> 100
5,COc1cc(OC)c2c(=O)c(OCCOC(=O)/C=C/c3cc(OC)c(OC)c(OC)c3)c(-c3ccc(OC)c(OC)c3)oc2c1,> 100
6,C[C@@H]1O[C@@H](OC[C@H]2O[C@@H](Oc3c(-c4ccc(O)c(O)c4)oc4cc(O)cc(O)c4c3=O)[C@H](O)[C@@H](O)[C@@H]2O)[C@H](O)[C@H](O)[C@H]1O [RUTIN],> 100
7,COc1cc(OC)c2c(=O)c(OCCOC(=O)c3cc(OC)c(OC)c(OC)c3)c(-c3ccc(OC)c(OC)c3)oc2c1,> 100
8,COc1cc(OC)c2c(=O)c(OCCOC(=O)c3ccc(OC)c(OC)c3)c(-c3ccc(OC)c(OC)c3)oc2c1,> 100

# Target: T1, Broad substrate specificity ATP-binding cassette transporter ABCG2 (Homo sapiens, UniProt Q9UNQ0)
# T1 sequence (Q9UNQ0 whole entry): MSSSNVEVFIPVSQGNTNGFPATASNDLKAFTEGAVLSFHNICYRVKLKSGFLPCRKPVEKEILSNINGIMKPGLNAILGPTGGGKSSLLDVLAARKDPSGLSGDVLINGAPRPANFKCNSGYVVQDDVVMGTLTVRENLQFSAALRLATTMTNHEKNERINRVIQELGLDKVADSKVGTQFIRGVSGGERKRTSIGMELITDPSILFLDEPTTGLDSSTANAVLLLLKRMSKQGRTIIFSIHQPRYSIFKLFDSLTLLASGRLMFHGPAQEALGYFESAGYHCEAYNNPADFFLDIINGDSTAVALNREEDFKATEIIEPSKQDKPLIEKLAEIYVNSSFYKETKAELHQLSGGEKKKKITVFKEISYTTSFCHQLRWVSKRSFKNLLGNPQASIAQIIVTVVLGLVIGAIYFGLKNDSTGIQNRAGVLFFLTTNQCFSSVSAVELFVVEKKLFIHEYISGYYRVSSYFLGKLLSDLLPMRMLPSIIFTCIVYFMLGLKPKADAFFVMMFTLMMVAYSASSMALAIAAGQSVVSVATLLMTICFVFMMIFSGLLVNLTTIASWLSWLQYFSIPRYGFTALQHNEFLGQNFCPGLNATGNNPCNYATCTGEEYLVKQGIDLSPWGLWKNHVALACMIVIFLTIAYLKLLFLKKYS
# Assay: Reversal of BCRP-mediated drug resistant in human MCF7-MX100 cells assessed as potentiation of topotecan-induced cytotoxicity at 1 uM after 5 days by MTS assay
# Type: cell-based
# Details: mcf7-mx100, 120 h
row,Compound,fold change (FC)
1,COc1cc(OC)c2c(=O)c(OCCn3cnc4c(=O)n(C)c(=O)n(C)c43)c(-c3ccc(OC)c(OC)c3)oc2c1,1.4
2,COc1cc(OC)c2c(=O)c(OCC(=O)c3ccc(OC)c(OC)c3)c(-c3ccc(OC)c(OC)c3)oc2c1,1.4
3,COc1cc(OC)c2c(=O)c(OCCO)c(-c3ccc(OC)c(OC)c3)oc2c1,1.5
4,COc1cc(OC)c2c(=O)c(OCCOC(=O)/C=C/c3cc(OC)c(OC)c(OC)c3)c(-c3ccc(OC)c(OC)c3)oc2c1,9.1
5,C[C@@H]1O[C@@H](OC[C@H]2O[C@@H](Oc3c(-c4ccc(O)c(O)c4)oc4cc(O)cc(O)c4c3=O)[C@H](O)[C@@H](O)[C@@H]2O)[C@H](O)[C@H](O)[C@H]1O [RUTIN],4.3
6,COc1cc(OC)c2c(=O)c(OCCOC(=O)c3cc(OC)c(OC)c(OC)c3)c(-c3ccc(OC)c(OC)c3)oc2c1,2
7,COc1cc(OC)c2c(=O)c(OCCOC(=O)c3ccc(OC)c(OC)c3)c(-c3ccc(OC)c(OC)c3)oc2c1,6.7

# Tested on: not listed separately
# Assay: Cytotoxicity against human LCC-6 cells after 5 days by MTS assay
# Type: cell-based
# Details: LCC-6, 120 h
# How it was run: as §1
row,Compound,IC50 [µM]
1,O=c1c(O)c(-c2ccc(O)c(O)c2)oc2cc(O)cc(O)c12 [QUERCETIN],> 100
2,COc1cc(OC)c2c(=O)c(OCCn3cnc4c(=O)n(C)c(=O)n(C)c43)c(-c3ccc(OC)c(OC)c3)oc2c1,> 100
3,COc1cc(OC)c2c(=O)c(OCC(=O)c3ccc(OC)c(OC)c3)c(-c3ccc(OC)c(OC)c3)oc2c1,> 100
4,COc1cc(OC)c2c(=O)c(OCCO)c(-c3ccc(OC)c(OC)c3)oc2c1,> 100
5,COc1cc(OC)c2c(=O)c(OCCOC(=O)/C=C/c3cc(OC)c(OC)c(OC)c3)c(-c3ccc(OC)c(OC)c3)oc2c1,> 100
6,C[C@@H]1O[C@@H](OC[C@H]2O[C@@H](Oc3c(-c4ccc(O)c(O)c4)oc4cc(O)cc(O)c4c3=O)[C@H](O)[C@@H](O)[C@@H]2O)[C@H](O)[C@H](O)[C@H]1O [RUTIN],> 100
7,COc1cc(OC)c2c(=O)c(OCCOC(=O)c3cc(OC)c(OC)c(OC)c3)c(-c3ccc(OC)c(OC)c3)oc2c1,> 100
8,COc1cc(OC)c2c(=O)c(OCCOC(=O)c3ccc(OC)c(OC)c3)c(-c3ccc(OC)c(OC)c3)oc2c1,> 100

# Tested on: not listed separately
# Assay: Cytotoxicity against multidrug resistant human LCC6MDR cells after 5 days by MTS assay
# Details: 120 h
row,Compound,IC50 [µM]
1,O=c1c(O)c(-c2ccc(O)c(O)c2)oc2cc(O)cc(O)c12 [QUERCETIN],> 100
2,COc1cc(OC)c2c(=O)c(OCCn3cnc4c(=O)n(C)c(=O)n(C)c43)c(-c3ccc(OC)c(OC)c3)oc2c1,> 100
3,COc1cc(OC)c2c(=O)c(OCC(=O)c3ccc(OC)c(OC)c3)c(-c3ccc(OC)c(OC)c3)oc2c1,> 100
4,COc1cc(OC)c2c(=O)c(OCCO)c(-c3ccc(OC)c(OC)c3)oc2c1,> 100
5,COc1cc(OC)c2c(=O)c(OCCOC(=O)/C=C/c3cc(OC)c(OC)c(OC)c3)c(-c3ccc(OC)c(OC)c3)oc2c1,> 100
6,C[C@@H]1O[C@@H](OC[C@H]2O[C@@H](Oc3c(-c4ccc(O)c(O)c4)oc4cc(O)cc(O)c4c3=O)[C@H](O)[C@@H](O)[C@@H]2O)[C@H](O)[C@H](O)[C@H]1O [RUTIN],> 100
7,COc1cc(OC)c2c(=O)c(OCCOC(=O)c3cc(OC)c(OC)c(OC)c3)c(-c3ccc(OC)c(OC)c3)oc2c1,> 100
8,COc1cc(OC)c2c(=O)c(OCCOC(=O)c3ccc(OC)c(OC)c3)c(-c3ccc(OC)c(OC)c3)oc2c1,> 100

# Target: Multidrug resistance-associated protein 1 (Homo sapiens, UniProt P33527)
# Assay: Reversal of MRP1-mediated drug resistant in human 2008/MRP1 cells assessed as potentiation of doxorubicin-induced cytotoxicity at 1 uM after 5 days by MTS assay
# Type: cell-based
# Details: 2008/mrp1, 120 h
# Sequence of Multidrug resistance-associated protein 1 (P33527 whole entry): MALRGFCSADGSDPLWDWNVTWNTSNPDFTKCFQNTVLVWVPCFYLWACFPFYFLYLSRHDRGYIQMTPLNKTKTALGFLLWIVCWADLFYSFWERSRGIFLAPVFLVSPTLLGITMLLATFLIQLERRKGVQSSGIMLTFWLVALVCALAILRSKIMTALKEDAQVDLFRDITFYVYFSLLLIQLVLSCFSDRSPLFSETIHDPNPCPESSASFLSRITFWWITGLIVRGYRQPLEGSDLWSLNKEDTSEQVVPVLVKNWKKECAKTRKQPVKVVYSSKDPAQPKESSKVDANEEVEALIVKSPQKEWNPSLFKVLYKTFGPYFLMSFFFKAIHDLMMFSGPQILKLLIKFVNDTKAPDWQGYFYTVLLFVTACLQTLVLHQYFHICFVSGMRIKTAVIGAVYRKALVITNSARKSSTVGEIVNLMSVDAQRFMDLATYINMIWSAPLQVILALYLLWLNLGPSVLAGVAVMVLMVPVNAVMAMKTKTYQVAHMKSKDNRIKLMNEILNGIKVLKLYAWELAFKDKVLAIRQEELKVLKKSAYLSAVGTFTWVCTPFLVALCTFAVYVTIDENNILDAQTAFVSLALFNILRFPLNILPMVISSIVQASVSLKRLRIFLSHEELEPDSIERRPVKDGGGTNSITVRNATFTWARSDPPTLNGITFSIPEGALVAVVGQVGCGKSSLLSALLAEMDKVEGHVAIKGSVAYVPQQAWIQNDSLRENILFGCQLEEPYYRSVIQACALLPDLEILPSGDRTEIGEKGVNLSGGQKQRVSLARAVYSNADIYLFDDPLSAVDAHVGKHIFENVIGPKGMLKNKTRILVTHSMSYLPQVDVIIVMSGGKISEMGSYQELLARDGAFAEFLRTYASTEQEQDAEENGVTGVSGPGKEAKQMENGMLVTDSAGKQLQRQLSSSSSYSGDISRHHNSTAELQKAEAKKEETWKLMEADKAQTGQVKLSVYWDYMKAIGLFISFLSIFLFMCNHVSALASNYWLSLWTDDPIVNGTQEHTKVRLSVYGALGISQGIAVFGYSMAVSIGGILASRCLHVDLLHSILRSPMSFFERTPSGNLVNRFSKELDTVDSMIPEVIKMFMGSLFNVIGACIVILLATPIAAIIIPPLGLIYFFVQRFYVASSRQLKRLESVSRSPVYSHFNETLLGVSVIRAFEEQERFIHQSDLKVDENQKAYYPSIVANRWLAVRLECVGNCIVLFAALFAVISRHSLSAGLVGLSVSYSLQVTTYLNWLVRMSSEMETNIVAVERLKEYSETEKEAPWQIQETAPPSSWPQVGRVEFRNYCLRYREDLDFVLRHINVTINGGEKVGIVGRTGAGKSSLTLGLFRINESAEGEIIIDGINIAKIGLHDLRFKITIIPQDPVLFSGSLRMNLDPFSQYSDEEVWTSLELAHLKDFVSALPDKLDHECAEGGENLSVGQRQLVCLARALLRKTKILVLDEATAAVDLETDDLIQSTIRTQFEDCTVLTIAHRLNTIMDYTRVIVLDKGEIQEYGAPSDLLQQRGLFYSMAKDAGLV
row,Compound,fold change (FC)
1,COc1cc(OC)c2c(=O)c(OCCn3cnc4c(=O)n(C)c(=O)n(C)c43)c(-c3ccc(OC)c(OC)c3)oc2c1,1
2,COc1cc(OC)c2c(=O)c(OCC(=O)c3ccc(OC)c(OC)c3)c(-c3ccc(OC)c(OC)c3)oc2c1,0.9
3,COc1cc(OC)c2c(=O)c(OCCO)c(-c3ccc(OC)c(OC)c3)oc2c1,0.8
4,COc1cc(OC)c2c(=O)c(OCCOC(=O)/C=C/c3cc(OC)c(OC)c(OC)c3)c(-c3ccc(OC)c(OC)c3)oc2c1,1.5
5,C[C@@H]1O[C@@H](OC[C@H]2O[C@@H](Oc3c(-c4ccc(O)c(O)c4)oc4cc(O)cc(O)c4c3=O)[C@H](O)[C@@H](O)[C@@H]2O)[C@H](O)[C@H](O)[C@H]1O [RUTIN],1.2
6,COc1cc(OC)c2c(=O)c(OCCOC(=O)c3cc(OC)c(OC)c(OC)c3)c(-c3ccc(OC)c(OC)c3)oc2c1,1.1
7,COc1cc(OC)c2c(=O)c(OCCOC(=O)c3ccc(OC)c(OC)c3)c(-c3ccc(OC)c(OC)c3)oc2c1,1.2

# Target: T1, Broad substrate specificity ATP-binding cassette transporter ABCG2
# Assay: Reversal of BCRP-mediated drug resistant in human HEK293/R2 cells assessed as potentiation of topotecan-induced cytotoxicity at 1 uM after 5 days by MTS assay
# Type: cell-based
# Details: hek293/r2, 120 h
row,Compound,fold change (FC)
1,COc1cc(OC)c2c(=O)c(OCCn3cnc4c(=O)n(C)c(=O)n(C)c43)c(-c3ccc(OC)c(OC)c3)oc2c1,1.4
2,COc1cc(OC)c2c(=O)c(OCC(=O)c3ccc(OC)c(OC)c3)c(-c3ccc(OC)c(OC)c3)oc2c1,1.4
3,COc1cc(OC)c2c(=O)c(OCCO)c(-c3ccc(OC)c(OC)c3)oc2c1,3.9
4,COc1cc(OC)c2c(=O)c(OCCOC(=O)/C=C/c3cc(OC)c(OC)c(OC)c3)c(-c3ccc(OC)c(OC)c3)oc2c1,14
5,C[C@@H]1O[C@@H](OC[C@H]2O[C@@H](Oc3c(-c4ccc(O)c(O)c4)oc4cc(O)cc(O)c4c3=O)[C@H](O)[C@@H](O)[C@@H]2O)[C@H](O)[C@H](O)[C@H]1O [RUTIN],1.3
6,COc1cc(OC)c2c(=O)c(OCCOC(=O)c3cc(OC)c(OC)c(OC)c3)c(-c3ccc(OC)c(OC)c3)oc2c1,4.7
7,COc1cc(OC)c2c(=O)c(OCCOC(=O)c3ccc(OC)c(OC)c3)c(-c3ccc(OC)c(OC)c3)oc2c1,4.6
